# Results from different studies.
# Compare with care: the assays were run in different laboratories.
# Observed: cell growth or viability
Structure (SMILES),cell line,test,setting,quantity,result
[NH2][Pt]([NH2])([Cl])[Cl],HeLa,SRB,,GI50,1.9 µM
CCC(=CCc1c(O)cc2c(c1O)C(=O)CC(c1ccc(O)cc1)O2)CC (stereo in doubt),HeLa,MTT,"0.781 µM, 48 h",inhibition,0.607%
Cc1nc(Nc2ncc(C(=O)Nc3c(C)cccc3Cl)s2)cc(N2CC[C@H](O)C2)n1,P3HR-1,ATP luminescence,"10 µM, 72 h",inhibition,51%
C=C(NC(=O)C(=C)NC(=O)c1csc(C2=N[C@@H]3c4csc(n4)[C@H]4NC(=O)c5csc(n5)[C@H]([C@](C)(O)[C@@H](C)O)NC(=O)[C@H]5CSC(=N5)/C(=C/C)NC(=O)[C@H]([C@@H](C)O)NC(=O)c5csc(n5)[C@]3(CC2)NC(=O)[C@H](C)NC(=O)C(=C)NC(=O)[C@H](C)NC(=O)[C@H]([C@@H](C)CC)N[C@@H]2C=Cc3c([C@H](C)O)cc(nc3[C@H]2O)C(=O)O[C@@H]4C)n1)C(N)=O,NCI-H1792,,,EC50,3.2 µM
CCOc1ccc(C(=O)CC(SCc2ccc(Cl)cc2)C(=O)OC)cc1 (centres unmarked),SK-MEL-2,MTT,48 h,EC50,23 µM
Cc1c(Cl)c(=O)oc2cc(OCCCCSC#N)ccc12,HeLa,SRB,,GI50,6.2 µM
CCC(=CCc1c(O)cc2c(c1O)C(=O)C[C@@H](c1ccccc1O)O2)CC,HeLa,MTT,"15 µM, 48 h",inhibition,0.607%
CCOc1cccc(C(=O)CC(SCc2cccc(Br)c2)C(=O)O)c1 (centres unmarked),U2OS,MTT,48 h,EC50,98 µM
C[C@H](Nc1ccc2c(c1)OCCn1cc(N3C(=O)OC[C@H]3C(F)F)nc1-2)C(N)=O,Detroit 562,ATP luminescence,5 days,EC50,0.0831 µM
CCOc1ccc(-c2cc(C(=O)O)c(-c3ccc(Cl)cc3)o2)cc1,SK-MEL-2,MTT,48 h,EC50,72 µM
O=c1[nH]cc(F)c(=O)[nH]1,HeLa,SRB,,GI50,4.4 µM
